Experimental data as given in ChEMBL document CHEMBL1148164, “Cytotoxicity of artemisinin-related endoperoxides to Ehrlich ascites tumor cells” (J Nat Prod, 1993).

Tests used:
[1] = Cytotoxicity against mouse EAC after 3 days by MTT assay; assay type: functional, cell-based; conditions: Ehrlich, 72 h
Outline: (§1)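 Exponentially growing EAT cells (>95% trypan-blue viable; RPMI 1640, 10% heat-inactivated FCS) at 400 cells/well were exposed to compounds for 2 h at 37°, 5% CO2 (final DMSO 0.25%). Cells were washed 3×, then grown 3 days. MTT (5 mg/ml in PBS) was added for 3 h 45 min, formazan was dissolved in DMSO, and A520 was read. Survival is relative to untreated, medium-blank corrected. Three separate experiments.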

[2] = Cell cycle arrest in mouse EAC assessed as accumulation at S phase by FACS analysis; assay type: functional, cell-based; design: concentration or dose not given beside the values; conditions: Ehrlich
[3] = Cytotoxicity against mouse EAC at >175 uM after 3 days by MTT assay; assay type: functional, Ehrlich; outline: as §1
[4] = Cytotoxicity against mouse EAC at >125 uM after 3 days by MTT assay; assay type: functional, Ehrlich; outline: as §1
[5] = Cytotoxicity against mouse EAC at >500 uM after 3 days by MTT assay; assay type: functional, Ehrlich; outline: as §1
[6] = Cytotoxicity against mouse EAC at >50 uM after 3 days by MTT assay; assay type: functional, Ehrlich
Outline: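 EAT cells grown in suspension in RPMI 1640 with 10% heat-inactivated FCS, streptomycin and penicillin, 37°, 5% CO2; exponential cells, viability >95%. 400 cells/well exposed 2 h at 37° (final DMSO 0.25%), washed 3×, regrown 3 days. MTT 3 h 45 min, formazan in DMSO, A520; survival versus untreated controls. Triplicate separate experiments, mean ± SD.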

SMILES	IC50 [1] [µM]	IC80 [1] [µM]	Activity [2] [%]	Activity [3] [%]	Activity [4] [%]	Activity [5] [%]	Activity [6] [%]
C[C@H]1[C@H](O[C@@H]2O[C@@H]3O[C@@]4(C)CC[C@H]5[C@H](C)CC[C@@H]([C@H]2C)[C@@]35OO4)O[C@@H]2O[C@@]3(C)CC[C@H]4[C@H](C)CC[C@@H]1[C@@]24OO3	1.4	2.4					
C=C1C(=O)O[C@@H]2O[C@@]3(C)CC[C@H]4[C@H](C)CC[C@@H]1[C@@]24OO3 [ARTEMISITENE]	6.8	16					
C[C@@H]1CC[C@H]2[C@@H](C)C(=O)O[C@@H]3O[C@@]4(C)CC[C@@H]1[C@]32OO4 [ARTEMISININ]	29.8	346	63				
C=C1[C@@H](OO)O[C@@H]2O[C@]3(C)CC[C@H]4[C@H](C)CC[C@@H]1[C@@]24OO3 [HYDROPEROXYARTEMISITENE]	37.8	59.2					
CC1=CO[C@@H]2O[C@]3(C)CC[C@H]4[C@H](C)CC[C@@H]1[C@@]24OO3 [ANHYDRODIHYDROARTEMISININ]	29.2	207					
CC(=O)[C@@H]1CC[C@@H](C)[C@@H]2CC[C@@]3(C)OO[C@@]12C(=O)O3	> 175	> 175		98.1			
CCO[C@H]1O[C@@H]2O[C@@]3(C)CC[C@H]4[C@H](C)CC[C@@H]([C@H]1C)[C@@]24OO3 [ARTEMOTIL]	13.1	212	63				
C[C@@H]1[C@H](OCc2ccc(C(=O)O)cc2)O[C@@H]2O[C@@]3(C)CC[C@@H]4[C@@H](C)CC[C@@H]1[C@]24OO3 [ARTELINIC ACID]	16.1	103	63				
C[C@H]1[C@H](OC(=O)CCC(=O)O)O[C@@H]2O[C@@]3(C)CC[C@H]4[C@H](C)CC[C@@H]1[C@@]24OO3 [SODIUM ARESUNATE]	19.9	53.6					
C[C@@H]1CC[C@@H]2[C@]34OO[C@](C)(CC[C@@H]13)O[C@H]4OC(=O)[C@]2(C)O	48.7	125					
C=C1C(=O)O[C@@H]2/C=C(\C)CC/C=C(/C)C[C@@H](OC(=O)/C(=C/CO)CO)[C@@H]12 [EUPATORIOPICRIN]	5.7	13.4					
C[C@H]1[C@@H](OCc2ccc(C(=O)O)cc2)O[C@@H]2O[C@]3(C)CC[C@H]4[C@H](C)CC[C@@H]1[C@@]24OO3 [SODIUMARTELINATE]	12.2	47.9	63				
CO[C@H]1O[C@@H]2O[C@@]3(C)CC[C@H]4[C@H](C)CC[C@@H]([C@H]1C)[C@@]24OO3 [ARTEMETHER]	14.3	> 125	63		26.7		
C[C@H]1[C@@H](O)O[C@@H]2O[C@@]3(C)CC[C@H]4[C@H](C)CC[C@@H]1[C@@]24OO3 [ARTENIMOL]	83.4	233					
C[C@@H]1CC[C@@H]2[C@]34OO[C@@](C)(CC[C@@H]13)O[C@H]4OC(=O)[C@@]2(C)O	> 125	> 125			98.8		
C=C(C(=O)O)[C@@H]1CC[C@@H](C)[C@@H]2CCC(C)=C[C@@H]21 [ARTEMISINIC ACID]	> 175	> 175		100			
CC(C)C12C=CC(C)(CC1)OO2 (stereo not drawn) [ASCARIDOLE]	> 500	> 500				74.8	
COc1cccc2c1C(=O)c1c(O)c3c(c(O)c1C2=O)C[C@@](O)(C(=O)CO)C[C@@H]3O[C@H]1C[C@H](N)[C@H](O)[C@H](C)O1 [DOXORUBICIN]	0.35	1					
CC(=O)[C@@H]1CC[C@@H](C)[C@@H]2CC[C@@]3(C)OO[C@@]12[C@H](OC=O)O3	91	156					
C=C1[C@@H](OOCC)O[C@@H]2O[C@]3(C)CC[C@H]4[C@H](C)CC[C@@H]1[C@@]24OO3 [ETHYLPEROXYARTEMISITENE]	11.5	38.3					
C=C1C(=O)O[C@@]23[C@H]1CC[C@@H](C)[C@@H]2CC[C@@]1(C)O[C@@H]31 [ARTEANNUIN B]	47	> 50					44.8
